The source of these data is ChEMBL document CHEMBL3102844, “Synthesis and evaluation of Strychnos alkaloids as MDR reversal agents for cancer cell eradication” (Bioorg Med Chem, 2014).

Active and inactive are the calls of the source. No cut-off for these calls is given here.

Data set [1] has as its system KB. Put plainly: Cytotoxicity against human KB cells overexpressing human MDR1 assessed as reduction in cell viability after 4 days by MTT assay. It counts as functional, cell-based. An outline of the steps:
(§1)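 KB-MDR (1000 cells/well) or KB-V20C (2000 cells/well) Pgp-overexpressing KB lines in RPMI1640 with 10% FBS; cultured 4 days with serial concentrations of test compound. Viability read by MTT endpoint absorbance. IC50 obtained by fitting a sigmoid Emax model to viability versus concentration; duplicates from three independent experiments.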
(Tetrazolium assays rely on reduction of a dye to a coloured formazan, in cell work by metabolically active cells.)

For data set [2], the target named is T1, ATP-dependent translocase ABCB1 (Homo sapiens, UniProt P08183). In words: Inhibition of p-glycoprotein (unknown origin) overexpressed in human KBV20C cells assessed as potentiation of vincristine-induced cytotoxicity at 3 uM incubated for 1 hr prior to vincristine challenge measured after 4 days by MTT assay. It counts as cell-based. The following applies: 96 h.
T1 sequence (P08183 whole entry): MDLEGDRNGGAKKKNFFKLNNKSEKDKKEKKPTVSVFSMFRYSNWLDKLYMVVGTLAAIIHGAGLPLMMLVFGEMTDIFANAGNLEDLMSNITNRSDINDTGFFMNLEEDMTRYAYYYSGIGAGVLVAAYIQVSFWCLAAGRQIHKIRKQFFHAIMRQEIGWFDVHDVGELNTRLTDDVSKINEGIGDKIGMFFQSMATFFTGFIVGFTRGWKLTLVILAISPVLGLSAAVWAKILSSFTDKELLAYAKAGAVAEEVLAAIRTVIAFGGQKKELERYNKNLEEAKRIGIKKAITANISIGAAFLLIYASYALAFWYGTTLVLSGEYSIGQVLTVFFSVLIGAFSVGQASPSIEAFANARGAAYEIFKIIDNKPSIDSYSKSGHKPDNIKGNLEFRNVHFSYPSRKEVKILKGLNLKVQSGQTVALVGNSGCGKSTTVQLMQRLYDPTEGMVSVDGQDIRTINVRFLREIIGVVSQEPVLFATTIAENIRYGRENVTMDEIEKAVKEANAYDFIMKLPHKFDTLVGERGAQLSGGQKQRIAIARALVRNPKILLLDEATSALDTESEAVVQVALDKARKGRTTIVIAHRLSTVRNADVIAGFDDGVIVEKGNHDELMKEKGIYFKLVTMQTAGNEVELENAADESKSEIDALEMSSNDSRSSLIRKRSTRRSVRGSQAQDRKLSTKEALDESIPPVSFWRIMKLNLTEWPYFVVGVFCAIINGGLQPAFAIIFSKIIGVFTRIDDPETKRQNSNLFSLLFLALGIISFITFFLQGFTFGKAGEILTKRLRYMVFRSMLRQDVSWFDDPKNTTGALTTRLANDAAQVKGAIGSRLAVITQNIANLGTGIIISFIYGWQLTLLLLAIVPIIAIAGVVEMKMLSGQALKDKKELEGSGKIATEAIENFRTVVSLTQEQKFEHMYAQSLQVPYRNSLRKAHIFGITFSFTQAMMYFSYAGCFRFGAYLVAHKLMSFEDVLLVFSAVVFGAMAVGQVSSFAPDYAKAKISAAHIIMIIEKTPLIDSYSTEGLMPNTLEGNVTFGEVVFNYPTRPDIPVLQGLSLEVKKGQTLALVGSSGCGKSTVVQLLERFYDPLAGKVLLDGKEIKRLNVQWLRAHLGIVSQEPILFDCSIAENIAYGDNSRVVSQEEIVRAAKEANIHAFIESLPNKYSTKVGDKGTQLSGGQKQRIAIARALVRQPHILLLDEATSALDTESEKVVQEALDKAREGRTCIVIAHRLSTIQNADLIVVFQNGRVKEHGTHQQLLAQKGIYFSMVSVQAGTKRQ

The subject of data set [3] is KBV20C. In words: (§2) Cytotoxicity against human KBV20C cells overexpressing pgp assessed as reduction in cell viability after 4 days by MTT assay. It counts as functional, cell-based. An outline of the steps:
as §1

Data set [4] in a line: Binding affinity to p-glycoprotein (unknown origin) by intrinsic tryptophan fluorescence quenching assay. Also on record: species or system Homo sapiens.
Data set [5] deals with T1, ATP-dependent translocase ABCB1. Put plainly: Inhibition of human MDR1 overexpressed in human KB cells assessed as potentiation of vincristine-induced cytotoxicity at 3 uM incubated for 1 hr prior to vincristine challenge measured after 4 days by MTT assay relative to verapamil. It counts as cell-based. The following applies: 96 h.
Data set [6] shares this target. Put plainly: Inhibition of human MDR1 overexpressed in human KB cells assessed as potentiation of vincristine-induced cytotoxicity at 1 uM incubated for 1 hr prior to vincristine challenge measured after 4 days by MTT assay relative to verapamil. It counts as cell-based. The following applies: 96 h.
The species entered for data set [7] is Homo sapiens. In words: Inhibition of human recombinant p-glycoprotein ATPase activity using ATP as substrate at 0.3 to 1 mM after 40 mins by luciferase-mediated Pgp-Glo assay. An outline of the steps:
(§3)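 Reaction started with ATP (5 mM final), 40 min at 37 °C, stopped with ATP detection reagent; residual ATP read by luciferase luminescence. Luminescence difference gives effect on ATPase activity. Triplicates in two independent experiments.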

Data set [8] has as its target T1, ATP-dependent translocase ABCB1. In words: Inhibition of p-glycoprotein (unknown origin) overexpressed in human KBV20C cells assessed as potentiation of vincristine-induced cytotoxicity at 1 uM incubated for 1 hr prior to vincristine challenge measured after 4 days by MTT assay. It counts as cell-based. To be noted: 96 h.
The species entered for data set [9] is Homo sapiens. Put plainly: Induction of human recombinant p-glycoprotein ATPase activity using ATP as substrate at 0.3 to 1 mM after 40 mins by luciferase-mediated Pgp-Glo assay. An outline of the steps: as §3
The target of data set [10] is T1, ATP-dependent translocase ABCB1. In words: Inhibition of human MDR1 overexpressed in human KB cells assessed as potentiation of vincristine-induced cytotoxicity at 0.28 uM incubated for 1 hr prior to vincristine challenge measured after 4 days by MTT assay relative to verapamil. It counts as cell-based. To be noted: 96 h.
Data set [11] in a line: as §2. It counts as functional, cell-based. To be noted: 96 h. An outline of the steps: as §1
The target of data set [12] is T1, ATP-dependent translocase ABCB1. Put plainly: Inhibition of human MDR1 overexpressed in human KB cells assessed as potentiation of vincristine-induced cytotoxicity at 0.07 uM incubated for 1 hr prior to vincristine challenge measured after 4 days by MTT assay relative to verapamil. It counts as cell-based. To be noted: 96 h.
The target is the same in data set [13]. Put plainly: Inhibition of p-glycoprotein (unknown origin) overexpressed in human KBV20C cells assessed as potentiation of vincristine-induced cytotoxicity at 0.28 uM incubated for 1 hr prior to vincristine challenge measured after 4 days by MTT assay. It counts as cell-based. The following applies: 96 h. An outline of the steps:
(§4)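 Pgp-overexpressing KB-MDR or KB-V20C cells, 1000–2000 cells/well in RPMI1640 with 10% FBS, pretreated 1 h with modulator at final 0.07–3.0 µM, then exposed to serial dilutions of vincristine or doxorubicin for four days. […] Viability read by MTT. Cytotoxic-drug IC50 obtained by sigmoid Emax fit; duplicates, three independent experiments.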

For data set [14] the target is unchanged. In words: Inhibition of human MDR1 overexpressed in human KB cells assessed as potentiation of vincristine-induced cytotoxicity at 0.14 uM incubated for 1 hr prior to vincristine challenge measured after 4 days by MTT assay relative to verapamil. The following applies: 96 h. It counts as cell-based.
Data set [15] shares this target. In words: Inhibition of human MDR1 overexpressed in human KB cells assessed as potentiation of doxorubicin-induced cytotoxicity at 1 uM incubated for 1 hr prior to […] measured after 4 days by MTT assay relative to verapamil. The following applies: 96 h. It counts as cell-based.
The target is the same in data set [16]. In words: Inhibition of p-glycoprotein (unknown origin) overexpressed in human KBV20C cells assessed as potentiation of vincristine-induced cytotoxicity at 0.14 uM incubated for 1 hr prior to vincristine challenge measured after 4 days by MTT assay. It counts as cell-based. To be noted: 96 h. An outline of the steps: as §4
For data set [17] the target is unchanged. Put plainly: Inhibition of p-glycoprotein (unknown origin) overexpressed in human KBV20C cells assessed as potentiation of vincristine-induced cytotoxicity at 0.07 uM incubated for 1 hr prior to vincristine challenge measured after 4 days by MTT assay. It counts as cell-based. To be noted: 96 h. An outline of the steps: as §4

With `CC[C@@H]1CN2CC[C@]34C(=C(C(=O)OC)[C@H]1C[C@H]23)Nc1ccccc14`, the Activity result in data set [1] and in data set [3] was “Dose-dependent effect” each time. The “fold change (FC)” value in data set [2] was 0.2; in [5], 3.8; in [6] it was 2.5; in data set [8], 0.1. In addition, the Kd (in general, the equilibrium constant for the complex coming apart) in data set [4] came out at 92 µM. In [7], the inhibition entry is “Active”.
As for `CC[C@@H]1CN2CC[C@]34c5ccccc5-n5c3c(cc(C(N)=O)c5=O)[C@H]1C[C@H]24` [LEUCONICINE A], the Activity result in data set [1] and in data set [3] was “Dose-dependent effect” in each case. Besides, the “fold change (FC)” value in data set [2] is recorded as 0.6; in data set [5], 5; in [6], 3.8; in data set [8], 0.3. The compound also yielded an equilibrium dissociation constant (Kd) in data set [4] of 14.1 µM.
On to `C/C=C1\CN2CC[C@]34c5ccccc5-n5c3c(cc(C(=O)OC)c5=O)[C@H]1C[C@H]24`, for which the Activity entry in [1] and in data set [3] was “Dose-dependent effect” in each case. For the same compound, the result in data set [9] was Active. Moreover, the “fold change (FC)” value was 0.3 in data set [2], 3.8 in data set [5], 2.1 in data set [6] and 0.2 in data set [8]. Moreover, the Kd in data set [4] was 16.1 µM.
With `C/C=C1\CN2CC[C@]34C(=C(C(=O)OC)[C@H]1C[C@H]23)Nc1ccccc14`, the Activity result in [1] and in [3] was “Dose-dependent effect” throughout. The result in data set [9] was Active. Besides, the “fold change (FC)” value was 0.4 in [2], 3.8 in data set [5], 2.5 in [6] and 0.2 in data set [8]. Binding in data set [4] was put at a Kd of 99 µM.
`C/C=C1\CN2CC[C@]34C(=C(C=O)[C@H]1C[C@H]23)Nc1ccccc14`: the Activity result in data set [1] and in data set [3] was “Dose-dependent effect” in each case. Moreover, the result in [9] was Active. In addition, the “fold change (FC)” value in data set [2] was determined as 0.3; in data set [5] it was 2.1; in [6], 2.1; in [8], 0.2. Besides, binding in data set [4] was characterised by a dissociation constant (Kd) of 81 µM.
Regarding `CC[C@@H]1CN2CC[C@]34c5ccccc5-n5c3c(cc(C(=O)NCc3cc(OC)c(OC)c(OC)c3)c5=O)[C@H]1C[C@H]24`, the “fold change (FC)” value in data set [10] came out at 3.8; in data set [12] it was 2.1; in data set [13], 1.5; in data set [14], 2.5; in data set [15] it was 20; in data set [16], 1. The “fold change (FC)” value in data set [17] was 0.6; in data set [6], 93.8. Besides, the Activity entry in data set [1] and in data set [3] was “Dose-dependent effect” in each case. The IC50 – broadly, the midpoint of a concentration-inhibition curve – in data set [11] worked out at 0.38 µM. This compound also gave a Kd in data set [4] of 4.42 µM. For the same compound, the inhibition entry in data set [7] is “Active”.
With `CC[C@@H]1CN2CC[C@]34c5ccccc5-n5c3c(cc(C(=O)OC)c5=O)[C@H]1C[C@H]24` [LEUCONICINE B], the Activity result in data set [1] and in [3] was “Dose-dependent effect” throughout. In addition, the outcome in data set [9] was Active. Besides, the “fold change (FC)” value amounted to 0.3 in data set [2], 6.8 in [5], 3.8 in data set [6] and 0.2 in [8]. This compound also registered a Kd in [4] of 13.8 µM.
